Data published in ChEMBL document CHEMBL4371012, “Development of Macrocyclic Peptides Containing Epoxyketone with Oral Availability as Proteasome Inhibitors” (J Med Chem, 2018).
Active and inactive are the calls of the source. No cut-off for these calls is given here.

How the values were obtained:
RPMI-8226 = test: Antiproliferative activity against human RPMI8226 cells after 72 hrs by MTS assay; format: functional, cell-based; conditions: RPMI-8226, 72 h
[1] = Tmax in ICR mouse at 30 mg/kg, po via gavage by LC-MS/MS analysis; format: ADME, organism-based; conditions: in vivo
MM1.S = test: Antiproliferative activity against human MM1S cells after 72 hrs by MTS assay; format: functional, cell-based
[2] = target: T1, Proteasome Macropain subunit MB1 (Homo sapiens, UniProt P28074); test: Inhibition of human 20S proteasome chymotrypsin-like activity using Suc-Leu-Leu-Val-Tyr-AMC as substrate pretreated for 15 mins followed by substrate addition by fluorescence assay
T1 sequence (P28074 whole entry): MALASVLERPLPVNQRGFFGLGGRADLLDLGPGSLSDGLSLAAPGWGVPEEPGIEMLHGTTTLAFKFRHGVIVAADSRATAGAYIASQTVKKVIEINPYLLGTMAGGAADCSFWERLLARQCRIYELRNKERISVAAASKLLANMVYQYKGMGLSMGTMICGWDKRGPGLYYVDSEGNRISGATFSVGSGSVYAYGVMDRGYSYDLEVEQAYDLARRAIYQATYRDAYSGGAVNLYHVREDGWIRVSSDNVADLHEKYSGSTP

[3] = Metabolic stability in mouse liver microsomes assessed as parent compound remaining at 100 uM after 30 mins by LC-MS/MS analysis; format: ADME, Microsome; conditions: read-out: Stability
Outline: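 After the microsomal incubation, the clear supernatant was analysed by ESI LC-MS. The read-out was the relative peak area of each parent compound.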

MV4-11 = test: Antiproliferative activity against human MV4-11 cells after 72 hrs by MTS assay; format: functional, cell-based; conditions: MV4-11, 72 h
[4] = Cmax in ICR mouse at 30 mg/kg, po via gavage by LC-MS/MS analysis; format: ADME, organism-based; set-up: dose 30 mg/kg, route oral; conditions: in vivo
[5] = AUC (0 to t) in ICR mouse at 30 mg/kg, po via gavage after 1 hr by LC-MS/MS analysis; format: ADME, organism-based; set-up: time < 1 hr, dose 30 mg/kg, route oral; conditions: in vivo
Mus musculus = test: In vivo inhibition of 20S proteasome chymotrypsin-like activity in Balb/c mouse blood at 30 mg/kg, po measured at 2 to 24 hrs post dose using LLVY-AMC as substrate by fluorescence assay; format: functional, organism-based
Outline: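 BALB/c mice dosed orally in 0.5% CMC-Na vehicle. Blood was sampled at 2 and 24 h after dosing for proteasome chymotrypsin-like activity.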

Structure (SMILES): COC[C@@H]1NC(=O)c2nccn2CCCCCCOC[C@@H](C(=O)N[C@@H](Cc2ccccc2)C(=O)[C@@]2(C)CO2)NC1=O
- IC50 (RPMI-8226): 3 nM
- Tmax [1]: 13.2 min
- IC50 (MM1.S): 1 nM
- IC50 [2]: 14 nM
- remaining at 0.5 h, 100 µM [3]: 92%
- IC50 (MV4-11): 3 nM
- Cmax [4]: 92 ng/mL
- AUC(0-t) at 1 h [5]: 58 ng·h/mL
- inhibition (Mus musculus): Active
